PMI act: increases human mannose-6-phosphate isomerase activity; P34949; purified human PMI, coupled resazurin fluorescence, 20 min; active compounds read high; 1 = vehicle control, 0 substrate-free wells; activation factor at 20 µM; 0.005% of 190,000 active; AID 1214;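 active means activation factor of 2 or more at 20 µM, relative to plate controls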
Target sequence (P34949 whole entry, looked up): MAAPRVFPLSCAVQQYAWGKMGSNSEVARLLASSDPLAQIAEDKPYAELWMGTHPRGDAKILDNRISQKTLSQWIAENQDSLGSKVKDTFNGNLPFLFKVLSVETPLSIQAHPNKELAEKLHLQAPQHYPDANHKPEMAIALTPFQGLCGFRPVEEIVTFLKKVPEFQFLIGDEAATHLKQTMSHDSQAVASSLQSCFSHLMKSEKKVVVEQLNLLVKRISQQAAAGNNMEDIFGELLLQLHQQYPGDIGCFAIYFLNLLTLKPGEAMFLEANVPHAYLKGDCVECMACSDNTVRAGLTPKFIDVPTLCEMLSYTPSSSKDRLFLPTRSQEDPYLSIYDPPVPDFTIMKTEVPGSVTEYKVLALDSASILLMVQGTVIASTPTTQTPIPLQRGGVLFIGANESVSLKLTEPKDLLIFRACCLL
TNAP inh no acc: blocks human TNAP activity with no phosphate acceptor present | 0.26% of 200,000 active | inhibition, % at 20 µM | purified TNAP, CDP-star luminescence, 30 min;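 active means tissue-nonspecific alkaline phosphatase inhibition above about 50% at 20 µM in the single-dose screen, limit read from the data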;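 further: 0% = DMSO negative control and 100% = EDTA positive control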
TNAP inh hiacc: inhibitors of human TNAP at high phosphate acceptor concentration; P05186; purified TNAP, CDP-star luminescence, 1 M DEA; inhibition, % at 20 µM; 0.03% of 200,000 active; AID 1135;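 active means over 50% inhibition of tissue-nonspecific alkaline phosphatase at 20 µM in the single-dose screen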;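 further: plate controls were DMSO wells for no effect and EDTA-quenched wells as full inhibition for full effect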
TNAP act hiacc: TNAP (human) activation, high acceptor | P05186 | purified TNAP, CDP-star luminescence, 1 M DEA, 30 min; active compounds read high; 0 = EDTA background, 1 = DMSO-only activity | activation factor at 20 µM | 200,000 tested, under 10 active | AID 1136;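 active means activation factor at least 2 at 20 µM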
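Control set: EDTA negative control, DMSO positive control / Assay system: human TNAP / Quantity: TNAP 1/800 final / Evaluation: TNAP activation factor scaled between EDTA and DMSO control wells / Measured by: luminescent substrate turnover signal / Compound dosing: one dose, 20 µM / Times: 30 min enzyme reaction at room temperature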
PMI act satM6P: PMI (human) activation, high substrate. 0.34% of 190,000 active. coupled PMI enzyme assay, resazurin fluorescence, 20 min; active compounds read high; 1 = untreated enzyme, 0 = substrate-free blank. AID 1216. activation factor at 20 µM. P34949;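 active means activation factor of 2 or more at 20 µM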
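Test system: human phosphomannose isomerase with PGI, G6PDH, diaphorase coupling enzymes / Doses: 20 µM compound, 1% DMSO / Times: enzyme reaction with compound 20 min at room temperature / Measured by: Diaphorase-driven resazurin-to-resorufin fluorescence, excitation 544, emission 590 nm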
* hit, by the source's call; i = inactive; · = no result given. Only some compounds are listed: those with a hit (about 0.64% of all), similar ones and a draw of the others.

SMILES	PMI act	TNAP inh no acc	TNAP inh hiacc	TNAP act hiacc	PMI act satM6P
Cc1ccc(/C=N/Nc2cccc3cccnc23)c(O)c1	1.4	i	-6	1.1	2*
O=C(O)C1Nc2c(O)cc(Cl)c([N+](=O)[O-])c2C2C=CCC12 (configuration not stated)	1.7	65*	31	0.7	2.2*
Cc1cccc(C(=O)NNC(=O)c2ccccc2)c1	0.9	-14	-7	1.1	1
CC(C)(C)C1CCC(=NNC(=O)C(=O)NC2CCCCC2)CC1 (configuration not stated)	0.9	-14	-1	1	0.9
NC(=O)c1ccc(-n2nnnc2SCC(=O)c2ccc(O)c(O)c2)cc1	0.7	82*	15	0.9	1.1
O=C(c1ccc(Sc2cccc(Cl)c2)c([N+](=O)[O-])c1)N1CCN(c2ccccn2)CC1	0.9	-5	2	1	0.9
CCCCNC(=O)COC(=O)CNC(=O)c1cc(Cl)cc([N+](=O)[O-])c1	1	-5	-1	1	0.9
O=C(N/N=C/c1ccco1)c1cc(-c2cccc3ccccc23)n[nH]1	0.9	27	4	1	1
Cc1cc(C)c2c(N)c(C(=O)N3CCc4ccccc4C3)sc2n1	1.5	-8	-4	1	2*
Nc1nc(SCC(=O)Nc2ccc(S(N)(=O)=O)cc2)n[nH]1	1	64*	2	1	1
COC(=O)c1ccccc1NC(=O)CSc1n[nH]c(C)n1	1	1	-1	1	1
Cc1cc(O)c(/C=N/Nc2ccc(F)cc2)c(=O)o1	1.7	-14	-4	1	2.3*
C/C(=N\NC(=O)c1ccc([N+](=O)[O-])cc1)c1cc2ccccc2oc1=O	1.1	-2	14	0.9	1.1
O=C1C(=O)N(CCc2c[nH]c3ccccc23)C(c2cccnc2)/C1=C(/O)c1ccccc1 (configuration not stated)	1.1	-6	0	1	1
CCOc1cc(C(c2c(C)[nH][nH]c2=O)c2c(C)[nH][nH]c2=O)ccc1OS(=O)(=O)c1ccc(C)cc1	0.9	-13	52*	0.5	0.9
COc1ccccc1CNN	1.6	-5	1	1	2.2*
O=C(c1ccccn1)N1N=C2/C(=C/c3ccc(F)cc3)CCCC2C1c1ccc(F)cc1 (configuration not stated)	0.8	5	1	1	0.9
Cc1cc(C(=O)CSc2nnnn2-c2ccc(O)cc2)c(C)n1C	1	5	0	1	0.9
CCn1ccc(C(=O)Nc2c(C)nn(Cc3c(F)c(F)c(F)c(F)c3F)c2C)n1	1.1	-9	-4	1	1.1
O=C1CC(c2ccc(F)cc2)Sc2ccccc2N1 (configuration not stated)	0.9	-3	1	1	0.9
Nc1c(C(=O)Nc2nc3ccccc3s2)sc2nc(-c3cccs3)ccc12	0.9	10	6	0.9	0.9
Cc1ccc(-c2cc(C(=O)N/N=C/c3c(C)nn(-c4ccccc4)c3C)n[nH]2)s1	0.8	60*	6	0.9	0.9
CC(C)(C)SCCNC(=O)CN(c1ccc(F)cc1)S(=O)(=O)c1ccccc1	0.9	-6	-3	1	1
N#Cc1cc2c([nH]c1=S)CCCC2	1.8	-4	-4	1	2*
COc1ccccc1-c1nc(NC(C)=O)n[nH]1	1	93*	0	1	1
SMILES	PMI act	TNAP inh no acc	TNAP inh hiacc	TNAP act hiacc	PMI act satM6P
O=C(CN1CCN(Cc2ccccc2)CC1)Nc1ccc(N2CCOCC2)cc1	1.1	-8	-1	1	1.1
CN(CCc1ccccn1)C(=O)CCC1CCCN(C(=O)c2n[nH]c3c2CCCC3)C1 (configuration not stated)	1	70*	-4	1	1.1
[O-]C1=N/[N+](=C/c2ccc(Cl)cc2)CC1	1.5	-1	0	1	2*
COc1ccc([N+](=O)[O-])cc1C(=O)Nc1ccc(OCC(=O)N2CCOCC2)cc1	1.3	-8	-4	1	1
CCc1nn(C)c(N)c1C	0.9	0	0	1	0.9
O=C(c1ccc(F)cc1)c1cn[nH]c1-c1ccccc1O	1	56*	-2	1	0.9
Cc1ccc(C(=O)c2cn[nH]c2-c2ccccc2O)cc1	1.1	41	-5	1.1	0.9
CN1C(=S)N(c2cccnc2)C(=O)/C1=C\c1ccc(N(C)C)cc1	0.9	52*	39	0.6	0.9
COC(=O)C(NNc1ccccc1)(NC(=O)c1ccccc1F)C(F)(F)F (configuration not stated)	1.5	-12	-4	1	2.3*
O=C(COC(=O)c1ccc(Br)cc1)Nc1ccccc1Br	1.2	-11	-6	1.1	1.2
COCCCNC(=O)c1cccn2c(=O)c3cc4ccccc4cc3nc12	1.5	-4	-2	1	1.9
CCc1n[nH]c2c1/C(=N/O)CCC2	0.9	-6	-4	1	0.9
CCN(Cc1ccncc1)Cc1cn[nH]c1-c1ccc(OC)cc1F	0.9	55*	-6	1.1	0.7
Cc1ccc(-c2cc(C(=O)N/N=C/c3ccco3)[nH]n2)cc1	0.9	87*	15	0.9	0.9
CC[n+]1c(/C=C(\C)SC)sc2ccccc21	1.5	-7	-3	1	2*
O=C(NNc1cc(Br)c(O)c(Br)c1)c1ccccc1	1.6	34	3	1	2*
C/C(=N/NC(=O)c1cccc(C)c1)c1c(O)cc(C)oc1=O	1.3	-2	-1	1	1.4
CCOC(=O)C1=C(Nc2ccc(Br)cc2)CC(C)(O)C(C(=O)OCC)C1c1ccccc1 (configuration not stated)	1	-7	-5	1.1	0.9
CN=c1scc(-c2ccc([N+](=O)[O-])cc2)n1/N=C/c1ccco1	1.3	4	12	0.9	1.1
COc1ccc(C2C=C(Nc3ccccc3)C(=O)N2c2ccccc2)cc1OC (configuration not stated)	1.4	-14	1	1	1.8
Cc1[nH]nc2c1/C(=N\O)CC(C)(C)C2	1	11	-5	1.1	1
Cc1ccc(/C=N/Nc2ccc(C(=O)O)cc2)o1	1.1	-14	-5	1	1.1
CCC(=O)n1nc(-c2ccc(Cl)cc2)nc1N	0.9	59*	-7	1.1	0.9
Cc1ccc(-c2cc(C(=O)N/N=C/c3c(C)nn(-c4ccccc4)c3C)[nH]n2)cc1	0.8	83*	5	1	0.8
CC(C)CNC(=O)Cn1c(=O)c2c(ncn2CC(C)C)n(Cc2ccccc2)c1=O	1	-18	-7	1.1	1.1

Screens deposited in PubChem BioAssay by Sanford-Burnham Center for Chemical Genomics.
